Screening results from PubChem BioAssay.
Compounds with a hit are over-represented: about 2.9% of the library has one in this group of screens.
Arr AP2 block – inhibitors of beta-arrestin/AP2 binding, primary screen, biochemical, GPCR trafficking, flow cytometry; beta-arrestin 1 C-terminal peptide binding to AP2 beta2-adaptin appendage (human); FITC-arrestin peptide / GST-AP2 beads; AP2 beta2 appendage carries R879A mutation; inhibition, % at 10 µM; 340,000 tested, 0.31% active;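 active means inhibition above a set limit, near 3 SD of compounds lacking own fluorescence, cut at about 54% in these data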
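System: GST-AP2 R879A glutathione beads. Medium: PBS with 0.05% Tween 20 and 0.1% BSA. Also added: FITC-arrestin peptide, 50 nM. Incubation: 12 min plus 1 h, RT. Measured by: high-throughput flow cytometry of beads, ex 488, em 535 nm. Evaluation: percent drop in bead-associated FITC signal.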
ADAM17 inh – ADAM17 inhibitors, primary screen, biochemical, QFRET. Disintegrin and metalloproteinase domain-containing protein 17 (Homo sapiens), P78536. recombinant ADAM17, EDANS/DABCYL FRET peptide cleavage. inhibition, % at 6.95 µM. 370,000 tested, 0.83% active. AID 720648, 2013;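 active means inhibition above the mean of compounds lying between control limits plus 3 SD, set per campaign, cut at about 8.5% in these data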
ADAM10 inh – human ADAM10 inhibitors, primary screen, biochemical, QFRET, HTS; inhibition, % at 7 µM; AID 720582, 2013; recombinant ADAM10, EDANS/DABCYL FRET peptide cleavage, 3 h; 370,000 tested, 0.62% active; Disintegrin and metalloproteinase domain-containing protein 10 (Homo sapiens), O14672;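 active means inhibition above a per-campaign cutoff equal to the mean of compounds falling between control-based bounds plus 3 SD, cut at about 20% in these data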
Target sequence (O14672 214-748 limits assumed): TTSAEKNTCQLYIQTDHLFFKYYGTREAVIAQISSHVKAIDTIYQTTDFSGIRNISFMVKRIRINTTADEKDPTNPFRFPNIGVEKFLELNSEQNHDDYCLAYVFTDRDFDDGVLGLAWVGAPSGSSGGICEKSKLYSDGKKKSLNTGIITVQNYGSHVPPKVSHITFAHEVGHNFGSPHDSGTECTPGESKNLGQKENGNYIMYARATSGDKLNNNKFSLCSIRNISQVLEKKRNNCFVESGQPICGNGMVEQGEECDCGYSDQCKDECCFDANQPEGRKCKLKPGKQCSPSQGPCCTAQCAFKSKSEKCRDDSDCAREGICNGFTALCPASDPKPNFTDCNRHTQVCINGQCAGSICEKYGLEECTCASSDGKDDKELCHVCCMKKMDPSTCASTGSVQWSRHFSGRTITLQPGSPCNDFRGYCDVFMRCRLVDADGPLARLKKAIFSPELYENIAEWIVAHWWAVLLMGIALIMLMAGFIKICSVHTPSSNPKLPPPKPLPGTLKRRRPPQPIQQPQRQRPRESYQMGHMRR
FAS-TE inh – FAS thioesterase domain inhibitors, primary screen, biochemical, fluorescence intensity, uHTS. Fatty acid synthase (Homo sapiens), P49327. 360,000 tested, 0.67% active. recombinant FAS-TE, OMFH fluorogenic substrate, fluorescence endpoint. inhibition, % at 15 µM;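 active means compounds whose normalised, plate-corrected inhibition of enzyme fluorescence in the single-dose primary screen is 50% or more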
CendR NRP1 mod – modulators of CendR peptide binding to NRP-1, primary screen, biochemical, fluorescence polarization, uHTS. Neuropilin-1 (Homo sapiens), O14786. FAM-RPARPAR peptide binding to NRP-1. inhibition, % at 25 µM. 360,000 tested, 0.85% active. AID 602438, 2012;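 active means inhibition or corrected inhibition above about 18%, plus a signal ratio from 0.5 to 1.5, limit read from the data, passing the limit was not always enough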
CaV13 FRET inh – Disruptors of the CACNA1D IQ motif to Ca2+-dependent inactivation inhibitor domain association, primary screening, Förster resonance energy transfer in intact living … | HEK cells, CFP/YFP FRET ICDI-IQ, plate reader, 10 min; percent FRET-ratio fall versus neutral wells | inhibition, % at 12.3 µM | 340,000 tested, 0.098% active;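 active means mean replicate inhibition of at least 30% and at least 1% of replicates passing that level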
Arr AP2 CP1 – inhibitors of arrestin peptide binding to AP2, confirmation, biochemical, cherry pick 1, flow cytometry beads; inhibition, % at 10 µM; AID 504908, 2011; shares compounds with Arr AP2 block; 1,300 tested, 2% active; GST-AP2 beads, FITC arrestin peptide binding; GST-fused beta2-adaptin appendage, R879A mutant;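 active means inhibition above a set limit, roughly 3 SD of non-fluorescent compound noise, cut at about 38% in these data; inactive means inhibition at or below that limit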;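 further: loss of bead fluorescence from 50 nM FITC arrestin peptide bound to appendage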
GST GSH counter – GST-fluorescein capture on glutathione beads, confirmation, artefact control for arrestin-AP2 inhibitor project, biochemical, cherry pick 1, flow cytometry; inhibition, % at 10 µM; 1,300 tested, 2% active; shares compounds with Arr AP2 block; GST-fluorescein binding to GSH beads, fluorescence, counter-screen;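 active means inhibition above 50%, about 3 SD of the inhibition seen with non-fluorescent compounds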;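 further: fluorescein maleimide labelled GST captured on 4 micron glutathione beads; higher means more loss of bead fluorescence from quenching or blocked binding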
Numbers stand for hits; 0 = inactive; - = no result given.

SMILES	Arr AP2 block	ADAM17 inh	ADAM10 inh	FAS-TE inh	CendR NRP1 mod	CaV13 FRET inh	Arr AP2 CP1	GST GSH counter
Nc1cc(OC(=O)c2cccs2)nn1S(=O)(=O)c1ccccc1	0	0	0	0	0	0	-	-
O=C(C(=O)N1CCC(CNS(=O)(=O)c2ccc(F)cc2)CC1)c1cccs1	-	0	0	-	-	0	-	-
O=S(=O)(/N=C(/Nc1cccc2ccccc12)c1ccccc1)c1cccs1	100	0	0	0	0	-	0	0
Cc1cccc(C(=O)OCC(=O)NC2CCCCCCC2)c1	0	0	0	0	0	0	-	-
CCOC(=O)C1=CCN(S(=O)(=O)c2ccccc2F)C1c1ccccc1 (stereo not given)	-	0	0	0	0	0	-	-
COc1cc(OC)cc(C(=O)NCC2CCN(C(=O)C(=O)c3cc4ccccc4o3)CC2)c1	-	0	0	-	-	0	-	-
O=C(COC(=O)C1(c2ccccc2F)CCCC1)NCc1cccs1	58	0	0	0	0	0	0	0
CC1Sc2ccc(S(=O)(=O)NCCc3ccc(S(N)(=O)=O)cc3)cc2NC1=O (stereo not given)	0	0	0	0	0	0	-	-
O=C1CC(c2ccco2)CC(O)=C1C=NCCN1CCN(C(=S)Nc2ccccc2)CC1 (stereo not given)	56	0	0	0	0	0	0	0
C1=C(CCNc2nnnn2-c2ccccc2)CCCC1	55	0	0	0	0	0	0	0
O=C(CN1CCOCC1)NN=C(c1ccccc1)c1ccccc1	0	0	0	0	0	0	-	-
O=C(Nc1cccc(C(=O)O)c1)/C(=C\c1ccccc1)NC(=O)c1ccco1	-	0	0	0	0	0	-	-
Cc1ccc(C)c(N2CCN(C3CCCCC3NS(=O)(=O)c3ccccc3)CC2)c1 (stereo not given)	57	-	-	0	0	-	0	0
CCN(C(=O)Cn1cc(C(=O)C(=O)N2CCOCC2)c2ccccc21)c1ccccc1	66	0	0	0	0	0	0	0
Cc1ccc(S(=O)(=O)N2CCN(C(=O)c3n[nH]c4ccccc34)CC2)cc1	0	0	0	0	0	0	-	-
COc1ccc(S(=O)(=O)N2CCCCC2)cc1NC(=O)c1ccc(=O)[nH]c1	0	0	0	0	0	0	0	0
CC(=O)Nc1c(C)nn(-c2ccc([N+](=O)[O-])cc2)c1C	54	0	0	0	0	0	0	0
C/C(=N\N(c1ccccc1)c1ccccc1)c1ccc(O)cc1	0	0	0	0	0	0	-	-
COc1ccc(OCCC(=O)Nc2nccs2)cc1	54	0	0	0	0	0	0	0
O=C(NCCN1CCOCC1)C1CCC(=O)N1Cc1ccccc1Cl (stereo not given)	0	0	0	0	0	-	0	0
Cn1cc(-c2cccc3[nH]cc(-c4ccccc4)c23)c2ccccc21	-	0	0	-	-	-	-	-
COc1ccc(CN2CCNC(=O)C2CC(=O)N(C)C2CCOCC2)cc1OC (stereo not given)	-	0	0	0	0	0	-	-
Cc1cscc1-c1ccc(C(=O)Nc2c(C)cccc2C)o1	-	0	0	0	0	0	-	-
Cc1sc2nc(CN3CCOCC3)nc(N3CCOCC3)c2c1C	58	0	0	0	0	-	0	0
Cc1cc(C(=O)Nc2cccc(S(=O)(=O)N3CCOCC3)c2)c2ccccc2n1	0	0	0	0	0	0	0	0
SMILES	Arr AP2 block	ADAM17 inh	ADAM10 inh	FAS-TE inh	CendR NRP1 mod	CaV13 FRET inh	Arr AP2 CP1	GST GSH counter
COc1cc(/C=N/NC(=O)C(Cc2c[nH]c3ccccc23)NC(=O)OCC(C)C)cc([N+](=O)[O-])c1O (stereo not given)	0	0	0	0	0	0	-	-
O=C(O)c1cc(S(=O)(=O)NCC2COc3ccccc3O2)ccc1Cl (stereo not given)	0	0	0	0	0	0	-	-
O=C(NNC(=O)c1cccc(S(=O)(=O)Nc2ccccc2F)c1)c1ccncc1	-	0	0	0	0	0	-	-
COCCNC(=O)C[C@H]1CC[C@H]2[C@@H](COc3ccc(NS(=O)(=O)c4ccc(Cl)cc4)cc3C(=O)N2C)O1	-	0	0	-	-	-	-	-
COCCNC(=O)Cn1cc(/C=C(\C#N)C(=O)NC2CC2)c2ccccc21	0	0	0	0	0	0	-	-
COc1ccc(-c2nn(-c3ccccc3)cc2/C=C(\C#N)S(=O)(=O)c2ccccc2)cc1OC	78	0	0	0	0	0	0	0
CCN(CC)S(=O)(=O)c1ccc(C(=O)Nc2ccc(Cc3ccncc3)cc2)cc1	56	0	0	0	0	0	0	0
O=C(NC1CCCCC1)C(c1ccccc1)n1c(=O)c(-c2ccco2)nc2ccccc21 (stereo not given)	-	0	0	-	0	0	-	-
CC(CCN1CCC(C(O)(c2ccccc2)c2ccccc2)CC1)Oc1cc(F)cc(F)c1 (stereo not given)	-	0	0	-	-	-	-	-
COc1ccc(CNC(=O)CSc2nc3ccc(C)cc3[nH]2)cc1	0	0	0	0	0	0	-	-
CCCC[C@H]1C2CC(OC(=O)Nc3cccc(F)c3)C(C2)[C@H]2CCCCN21 (stereo not given in full)	-	0	0	-	-	-	-	-
COc1cccc(-c2nc3nc(C)cc(C)n3c2NCc2ccccc2)c1	-	0	0	0	0	0	-	-
COc1ccccc1CNC(=O)COC(=O)c1c(C)nn(-c2ccccc2)c1Cl	67	0	0	0	0	0	0	0
Cc1cc(C(=O)N2CCC2(C)C(=O)NCC(C)(C)C)nn1C (stereo not given)	-	0	0	0	0	0	-	-
COc1ccc(/C=C/C(=O)OCC(=O)NC2CCCC(C)C2C)c(OC)c1 (stereo not given)	64	0	0	0	0	0	0	0
O=C(Oc1ccc2ccc(=O)oc2c1)N1CCOCC1	55	0	0	0	0	-	0	0
Cc1cccc(C(=O)Oc2c(Br)cc(Br)cc2/C=N/NC(=O)c2ccncc2)c1	0	0	0	0	0	0	-	-
